# Screens (PubChem BioAssay)
# Rpn11 block = inhibitors of human proteasome Rpn11 | human 26S proteasome, Ub4-pepOG fluorescence polarization; 20S core pre-blocked with epoxomicin | inhibition, % at 20 µM | hit rate 0.59% among 360,000;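 active = inhibition at 20 µM, scaled to each plate's controls, above about 33%, limit read from the data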
# SUMO1 PPI mod = modulators of human SUMO1-mediated protein-protein interactions; P63165; SUMO1 binding to a labelled peptide, TR-FRET, 1 h; inhibition, % at 20 µM; hit rate 0.33% among 360,000; in the data active = inhibition above about 37%
# Scp-1 inhibitor = blocks human Scp-1 phosphatase activity; hit rate 0.88% among 340,000; inhibition, % at 20 µM; AID 493091; Q9GZU7; Recombinant Scp1, phosphopeptide, malachite green phosphate absorbance;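 active = inhibition above about 50% at 20 µM, limit read from the data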;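 note: plate controls were DMSO wells with enzyme for no effect and wells lacking enzyme for full effect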
#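 assay system = SCP-1 phosphatase catalytic domain, residues 76-261 | buffer or medium = 50 mM Tris acetate pH 5.5, 0.005% Tween-20, 10 mM MgCl2 | incubation = enzyme reaction 45 min at room temperature, colour 5 min, stabilisation 30 min | signal = Phosphate-binding colour reagent, absorbance read at 630 nm | measure = % inhibition at 20 µM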
# DNMT1 inh = blocks human DNA methyltransferase DNMT1; DNMT1 molecular beacon, Hinp1I cleavage, fluorescence; AID 588458; P26358; inhibition (reported as % activation of signal), % at 10 µM; hit rate 0.83% among 360,000; in the data active = inhibition above about 50%
# STEP inh = blocks human striatal-enriched tyrosine phosphatase. P54829. recombinant STEP, OMFP fluorogenic substrate, fluorescence. inhibition, % at 20 µM. hit rate 0.25% among 360,000. AID 588621;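 active = inhibition at 20 µM, scaled per plate between control wells, above about 37%, limit read from the data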;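 note: 0% = DMSO with enzyme and substrate and 100% = substrate only without enzyme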
#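 System: STEP (striatal-enriched tyrosine phosphatase) enzyme, cell-free; medium: Bis-Tris pH 6.0 buffer with DTT, detergent; dosing: 20 µM, 1% DMSO; times: reaction 20 min, ambient temperature; detection: fluorescence, 480/540 nm; read-out basis: normalized % inhibition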
# LMPTP inh = blocks human LMPTP phosphatase | recombinant LMPTP-A, OMFP fluorogenic substrate, fluorescence intensity | AID 651560 | P24666 | inhibition, % at 20 µM | hit rate 0.22% among 360,000;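 active = compounds that cut the enzyme signal by at least half of the control window in the single-dose screen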;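 note: plate controls were DMSO wells with enzyme plus substrate for no effect and substrate without enzyme for full effect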
#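 Buffer or medium: Bis-Tris pH 6.0, DTT, detergent; Assay system: LMPTP-A enzyme; Quantity: 0.625 nM enzyme; Detection: endpoint fluorescence intensity; Times: 50 min dark incubation at room temperature; Controls: substrate-only low control, DMSO enzyme-plus-substrate high control; Doses: single 20 µM dose; Read-out: percent inhibition versus substrate-only and uninhibited controls; Reagent: 400 µM OMFP.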
# Rpn11 confirm = Rpn11 inhibition confirmation, single concentration. purified human 26S proteasome, Ub4-pepOG fluorescence polarization; proteasome pretreated with epoxomicin. shares compounds with Rpn11 block. hit rate 29% among 1,900. inhibition, % at 20 µM
# MMP-2 counter = blocks human MMP-2, flagging nonselective RPN11 hits. shares compounds with Rpn11 block. recombinant MMP-2, FRET peptide cleavage fluorescence. inhibition, % at 20 µM. hit rate 4% among 1,900;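 note: human MMP-2 activated beforehand with APMA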
# Target sequence (P08253 whole entry, looked up): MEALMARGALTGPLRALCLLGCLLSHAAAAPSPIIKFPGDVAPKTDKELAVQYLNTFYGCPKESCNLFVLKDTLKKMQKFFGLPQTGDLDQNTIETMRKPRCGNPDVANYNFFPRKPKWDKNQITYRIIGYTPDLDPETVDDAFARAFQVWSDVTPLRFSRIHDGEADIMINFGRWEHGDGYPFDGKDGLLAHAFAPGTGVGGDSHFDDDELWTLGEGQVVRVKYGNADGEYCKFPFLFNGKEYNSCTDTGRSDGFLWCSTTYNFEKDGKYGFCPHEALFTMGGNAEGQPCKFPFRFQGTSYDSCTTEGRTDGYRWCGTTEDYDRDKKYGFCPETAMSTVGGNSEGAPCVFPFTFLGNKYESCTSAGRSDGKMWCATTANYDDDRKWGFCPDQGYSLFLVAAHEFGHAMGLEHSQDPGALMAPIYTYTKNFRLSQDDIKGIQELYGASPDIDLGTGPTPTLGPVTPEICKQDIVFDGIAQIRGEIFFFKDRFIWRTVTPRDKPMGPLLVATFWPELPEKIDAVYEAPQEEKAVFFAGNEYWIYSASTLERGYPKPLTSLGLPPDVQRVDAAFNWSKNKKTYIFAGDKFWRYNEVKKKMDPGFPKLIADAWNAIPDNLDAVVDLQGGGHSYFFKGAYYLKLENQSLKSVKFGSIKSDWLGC
# Thrombin FP = counter-screen for RPN11 inhibitors: inhibition of bovine thrombin; shares compounds with Rpn11 block; hit rate 13% among 1,900; AID 602333; bovine thrombin cleavage of Ub4-pepOG, fluorescence polarization; inhibition, % at 20 µM;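 active = mean inhibition at least 40% at 20 µM, or signal 3 deviations below plate average, so some actives read negative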;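 note: plate controls were thrombin with DMSO for no effect and buffer wells lacking thrombin for full effect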
# An asterisk follows results filed as active; x = no result given; ! = a repeat was not active. Shown are actives, neighbours in structure and some others; about 2.3% of the full set was active somewhere. Cut-off read from the data, not from the text of the source, unless noted: active = inhibition above about 40%; inactive = the rest.
SMILES,Rpn11 block,SUMO1 PPI mod,Scp-1 inhibitor,DNMT1 inh,STEP inh,LMPTP inh,Rpn11 confirm,MMP-2 counter,Thrombin FP
CCN1C(=O)/C(=C2/Sc3ccccc3N2CC)S/C1=N\c1ncn[nH]1,72*,7,4,-2,0,1,162*,-70,104*
CCOc1ccccc1CNC(=O)C1CCCN(c2nnc(C)c3c(C)n(-c4ccccc4)nc23)C1 (stereo unspecified),41*,47*,6,2,-2,6,25,-29,2
CN1/C(=C\C=N\NC(=O)c2ccc(O)cc2)C(C)(C)c2ccccc21,72*,-12,-14,-13,-2,-1,38,-31,7
CCOC(=O)c1c(C)oc2ccc(O)cc12,89*,6,-8,1,-1,-1,0,-6,4
CC(C)C(=O)Nc1ccc(Cl)cc1-c1nc2ccccc2[nH]c1=O,0,-9,-8,1,1,-2,x,x,x
Nc1ccc(CSc2ccc(Cl)cc2)cc1,-2,0,6,-1,0,1,x,x,x
CCOc1cc(NC(=O)C2CC2)c(OCC)cc1NC(=O)c1ccccn1,3,-6,-17,-10,-1,1,x,x,x
Cn1c(N/N=C/c2ccccc2)nc2sc3c(c2c1=O)CCC3,53*,15,1,-7,2,0,-8,7,-7
O=C(CN(C(=O)CCC(=O)Nc1ccccn1)c1ccc(F)cc1)NCCc1ccccc1,3,-5,-8,1,0,-1,x,x,x
COc1ccc(-n2cccc2/C=C2/NC(=O)N(c3cccc(Cl)c3)C2=O)cc1,41*,1,7,11,2,-1,6,-18,4
O=c1[nH]c(-c2ccc3c(c2)OCO3)nc2c1sc(=S)n2-c1ccccc1,63*,-6,-4,-1,-4,0,38,-15,23
O=C(CCN1C(=O)/C(=C/C=C/c2ccccc2)SC1=S)Nc1nccs1,20,-4,9,4,-2,0,x,x,x
O=C(CCN1C(=O)/C(=C\c2cccs2)SC1=S)Nc1ccccn1,61*,-19,1,-4,1,1,60*,32,24
Cc1ccc(NC(=O)c2ccc(Br)o2)cc1S(=O)(=O)N(C)C,9,5,-2,-9,-2,1,x,x,x
CCc1ccc(N(CC(=O)NCc2ccc(F)cc2)C(=O)c2csnn2)cc1,2,-1,4,0,0,0,x,x,x
Cc1cc(SCC(=O)NCCCN2CCCC2=O)nc2ccccc12,12,4,-12,1,0,0,x,x,x
COc1ccc(-c2ccc3c(c2)S(=O)(=O)c2cccc(C(=O)N4CCN(c5c(Cl)cncc5Cl)CC4)c2C3=O)cc1OC,76*,-21,11,-8,3,3,43*,-13,17
CCc1c(O)nc(SCC(=O)Nc2ccc(C)cc2)n(C2CCCCC2)c1=O,85*,3,-15,5,0,0,42*,1,28
Cc1cc(/C=C2/C(=N)N3C(c4ccccc4)=CSC3=NC2=O)c(C)n1-c1ccccc1,31,1,-12,-4,-1,3,x,x,x
Cc1ccc(CSc2sc(C(=O)c3ccccc3)c(N)c2C#N)cc1,81*,10,-10,-18,19,3,-4,4,-5
CCN(C(=O)CSc1nnc(-c2ccc3c(c2)OCO3)o1)C1CCS(=O)(=O)C1 (stereo unspecified),-4,-11,11,0,-3,-1,x,x,x
COc1cc2c(cc1OC)C(C)N(CC(=O)Nc1ccc(S(=O)(=O)N3CCCC3)cc1)CC2 (stereo unspecified),53*,-1,-8,-6,6,4,-8,-20,-9
Cc1nnn(-c2nonc2N)c1C(=O)NNC(=O)c1ccc(Cl)c(Cl)c1,53*,4,-5,3,-2,0,0,0,4
Cc1cccc(-c2nc(NCCCN(C)C)c3ccccc3n2)c1,1,-33,-6,-17,-4,35,x,x,x
O=C1CNC(=O)/C1=C\N1CCCCC1,2,-4,-6,-2,0,0,x,x,x
SMILES,Rpn11 block,SUMO1 PPI mod,Scp-1 inhibitor,DNMT1 inh,STEP inh,LMPTP inh,Rpn11 confirm,MMP-2 counter,Thrombin FP
Oc1c(Cl)cc(Cl)c2cccnc12,54*,3,-6,-10,0,3,26,30,-8
CCC(CC)C(=O)c1c[nH]c(C(=O)NCc2cccs2)c1,71*,3,4,0,-6,0,-17,-36,-6
COc1ccc(CCC(=O)NCCS(=O)(=O)N2CCN(c3ccc(OC)cc3)CC2)cc1,-3,4,-4,1,4,0,x,x,x
C[C@H](CO)N1C[C@H](C)[C@@H](CN(C)C(=O)Nc2cccc(F)c2)Oc2ncc(Br)cc2C1=O,79*,0,x,-3,1,-1,8,-20,0
Cc1nc2ccc(NC(=O)[C@@H](NC(=O)c3c(F)cccc3F)C(C)C)cc2s1,50*,-5,-1,-11,-1,1,58*,-43,70*
O=C(O)c1cc(-c2cccs2)nn1-c1cccc(Cl)c1,3,13,4,1,-1,-1,x,x,x
CCc1ccc2[nH]c(=O)c(C(c3nnnn3CC3CCCO3)N3CCN4CCCC4C3)cc2c1 (stereo unspecified),51*,-5,0,-11,0,1,18,11,5
COc1cc([N+](=O)[O-])cc(/C=N/NC(=O)c2ccc(NC(=O)c3ccc(C)cc3)cc2)c1O,42*,1,-9,-2,6,11,26,14,4
O=C1CCCC2=C1C(c1ccccc1)CC(=O)N2c1ccc(F)cc1F (stereo unspecified),8,-6,0,-2,1,-2,x,x,x
COc1ccccc1N1C(=O)S/C(=C\c2ccc(C)s2)C1=O,96*,-5,-5,14,0,0,57*,-28,22
Cc1cccc(C)c1N1CCN(C(=O)N2CCCCC2)CC1,-4,3,1,2,4,1,x,x,x
O=C(O)CSc1cc(C(=O)c2cc(F)ccc2O)cn2c(=O)c3c(-c4ccccc4)csc3nc12,39*,18,-11,-1,6,14,15,44*,22
